Columns and labels:
[1] = target: T1, 5-hydroxytryptamine receptor 3A (Rattus norvegicus, UniProt P35563); assay: Displacement of [3H]LY278584 from 5HT3 receptor in rat cortical homogenate
T1 sequence (P35563 whole entry): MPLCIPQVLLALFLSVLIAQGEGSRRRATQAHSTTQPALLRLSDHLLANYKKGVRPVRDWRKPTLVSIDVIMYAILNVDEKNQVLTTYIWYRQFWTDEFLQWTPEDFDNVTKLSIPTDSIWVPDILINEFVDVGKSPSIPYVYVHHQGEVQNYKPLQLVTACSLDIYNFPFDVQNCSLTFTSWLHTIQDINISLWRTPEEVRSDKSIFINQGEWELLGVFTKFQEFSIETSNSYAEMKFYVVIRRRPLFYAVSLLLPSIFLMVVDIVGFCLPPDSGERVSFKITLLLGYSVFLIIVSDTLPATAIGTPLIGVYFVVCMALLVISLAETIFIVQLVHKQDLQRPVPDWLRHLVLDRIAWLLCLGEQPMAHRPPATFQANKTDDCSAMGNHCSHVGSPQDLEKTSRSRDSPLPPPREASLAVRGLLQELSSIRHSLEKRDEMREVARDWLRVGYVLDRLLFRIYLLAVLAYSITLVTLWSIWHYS
Summary of the method: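 Rat cortical homogenate, competition against [3H]LY278584 binding. Ki is the concentration giving half-maximal inhibition of binding, as the mean ± S.E.M. of three determinations.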

Rattus norvegicus [2] = assay: Antagonist activity at 5HT3 receptor in iv dosed Sprague-Dawley rat assessed as inhibition of 1-phenylbiguanide-induced bradycardia administered 5 mins before 1-phenylbiguanide challenge measured after 5 to 30 mins post-treatment by von Bezold-Jarisch reflex test; type: functional
Summary of the method: (§1)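 Urethane-anesthetized rats, compound given iv. Agonism was scored as the compound itself evoking the von Bezold-Jarisch reflex (bradycardia). Antagonism was tested by giving the compound iv 5, 15 or 30 min before phenylbiguanide (PBG) and scoring the reduction of PBG-evoked bradycardia. ED50 is the dose giving half of the maximal bradycardia evoked by the same compound.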

Brain = assay: Drug level in rat brain at 0.5 mg/kg, iv; type: ADME, organism-based; parameters: dose 0.5 mg/kg, route intravenous; settings: in vivo, BLD = below limit of detection
Summary of the method: (§2)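 Rats dosed iv at 0.25–1 mg/kg and sacrificed 30 min after injection. Mean ± SEM of three animals. Brain/plasma ratio assumes 1 g tissue equals 1 mL water.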

[3] = Ratio of drug level from brain to plasma in rat at 1 mg/kg, iv; type: ADME, organism-based; parameters: dose 1 mg/kg, route intravenous
Summary of the method: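 Rats given a single iv injection (0.25–1 mg/kg) and killed 30 min afterwards. Brain/plasma ratio calculated assuming 1 g tissue equals 1 mL water. Three animals per dose, mean ± SEM.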

[4] = target: T2, 5-hydroxytryptamine receptor 3A (Cavia porcellus, UniProt O70212); assay: Antagonist activity at 5HT3 receptor in spontaneously beating guinea pig right atrium assessed as inhibition of serotonin-induced maximum response by noncompetitive binding assay; type: tissue-based, Cardiac atrium; settings: read-out: IC50
T2 sequence (O70212 whole entry): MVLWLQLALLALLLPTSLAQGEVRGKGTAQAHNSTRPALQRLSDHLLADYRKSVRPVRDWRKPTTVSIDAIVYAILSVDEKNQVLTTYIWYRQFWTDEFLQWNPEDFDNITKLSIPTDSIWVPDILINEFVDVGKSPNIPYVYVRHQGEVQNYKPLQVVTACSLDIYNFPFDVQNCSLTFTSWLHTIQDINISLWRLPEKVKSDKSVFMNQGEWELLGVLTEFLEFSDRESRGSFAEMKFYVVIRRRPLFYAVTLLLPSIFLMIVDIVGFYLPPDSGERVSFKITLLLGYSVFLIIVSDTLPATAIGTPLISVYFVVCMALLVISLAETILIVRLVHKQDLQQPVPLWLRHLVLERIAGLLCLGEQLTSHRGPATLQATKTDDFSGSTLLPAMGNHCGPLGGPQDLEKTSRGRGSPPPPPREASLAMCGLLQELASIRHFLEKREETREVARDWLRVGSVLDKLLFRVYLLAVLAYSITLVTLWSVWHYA
Summary of the method: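 Spontaneously beating guinea pig right atria, exposed 30 min to test compound at 10 μM, followed by cumulative 5-HT log concentration-response curves versus control. Mean ± SEM of five to seven observations.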

Rattus norvegicus [5] = assay: Plasma concentration in rat at 0.25 mg/kg, iv; type: ADME, organism-based; parameters: dose 0.25 mg/kg, route intravenous; settings: in vivo; summary of the method: as §2
Rattus norvegicus [6] = assay: Agonist activity at 5HT3 receptor in iv dosed Sprague-Dawley rat assessed as induction of bradycardia measured after 5 to 30 mins post-treatment by von Bezold-Jarisch reflex test; type: functional; summary of the method: as §1

SMILES: Fc1ccc2c(c1)nc(N1CCN(CCc3cnc[nH]3)CC1)c1cccn12
- Ki ([1]; read-out: Ki): 0.33 µM

SMILES: Cc1cccc2nc(N3CCN(C)CC3)c3cccn3c12
- Ki ([1]; read-out: Ki): 0.00079 µM

SMILES: Fc1ccc2c(c1)nc(N1CCN(CC3=NCCN3)CC1)c1cccn12
- Ki ([1]; read-out: Ki): 0.03 µM

SMILES: CN1CCN(c2nc3cc(F)ccc3n3cccc23)CC1
- Ki ([1]; read-out: Ki): 0.00081 µM
- ID50 (Rattus norvegicus [2]): 0.6 mg/kg

SMILES: Cc1cccc2nc(N3CCN(Cc4ccccc4)CC3)c3cccn3c12
- Ki [1]: 0.0088 µM

SMILES: O=C(O)CN1CCN(c2nc3cc(F)ccc3n3cccc23)CC1
- Drug uptake (Brain): BLD
- Kp [3]: 0.03
- IC50 [4]: 1.88 µM
- concentration (Rattus norvegicus [5]): 540 nM
- ED50 (Rattus norvegicus [6]): 0.036 mg/kg

SMILES: Fc1ccc2c(c1)nc(N1CCN(CCn3ccnc3)CC1)c1cccn12
- Ki ([1]; read-out: Ki): 0.0222 µM

SMILES: CN1CCN(c2nc3cccc(F)c3n3cccc23)CC1
- Ki ([1]; read-out: Ki): 0.00044 µM
- ID50 (Rattus norvegicus [2]): 0.12 mg/kg

— ChEMBL document CHEMBL1154626, “Novel, potent, and selective quinoxaline-based 5-HT(3) receptor ligands. 1. Further structure-activity relationships and pharmacological characterization” (J Med Chem, 2009)
